Results published in paper PMC3932958 (Journal of medicinal chemistry, 2013).
pIC50: −log10 of the molar value. One block for each compound: values may come before it.

How the values were obtained:
[1] = system: GCPII; conditions: read-out: IC50 (GCPII); cited from earlier work
[2] = system: rat chronic constriction injury model of neuropathic pain; conditions: cited from earlier work
[3] = healthy subjects; cited from earlier work
[4] = Chemical stability in simulated gastric fluid; assay type: physicochemical; conditions: simulated gastric fluid pH 1.2, 37 °C, up to 48 h
Procedure, shortened: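 Test compound added to simulated gastric fluid (pH 1.2) and incubated at 37 °C. Samples taken at 30 min, 1, 4 and 48 h. Remaining thiolactone and hydrolysed parent quantified by HPLC: C18 column, water/acetonitrile gradient with 0.1% formic acid, UV detection at 220 nm.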

[5] = Metabolic stability in rat liver microsomes; assay type: in vitro ADME; conditions: over 1.5 h (data not shown)
Procedure, shortened: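 Test compound at 10 μM incubated with rat liver microsomes (0.5 mg/mL) in 100 mM potassium phosphate, pH 7.4, in triplicate. Aliquots at 0, 30, 60 and 90 min were quenched with 2 volumes of ice-cold acetonitrile containing losartan as internal standard. Appearance of the parent thiol and loss of compound were followed by LC/MS/MS (C18, negative-ion ESI, MRM of [M − H]−).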

[6] = Preliminary in vivo pharmacokinetics in rats; conditions: rat, oral 10 mg/kg, time points 0.25, 0.5, 1, 3 h

Compound: O=C(O)CCC(CCCS)C(=O)O (stereo not drawn) [Compound 1, 2-(3-mercaptopropyl)pentanedioic acid]
pIC50 [1]: 7.05 | Efficacy in preclinical animal models by oral administration ([2]; variety of preclinical animal models, oral): showed efficacy

Compound: CC(=O)S[C@@H](Cc1ccccc1)C(=O)N[C@H]1Cc2ccccc2[C@H]2CCC[C@@H](C(=O)O)N2C1=O [Compound 3]
Plasma exposure to parent 4 after oral administration of prodrug [3]: substantial plasma exposure to 4

Release of parent compound / stability in simulated gastric fluid [4]: completely stable | Stability in rat liver microsomes [5]: completely stable
Compound: O=C(O)c1cccc(-c2cccc3c2C(=O)SCC3)c1 [Compound 6, 3-(1-Oxoisothiochroman-8-yl)benzoic acid]

Compound: O=C(O)c1cccc(-c2cccc(CCS)c2C(=O)O)c1 [Compound 2, 3-(2-mercaptoethyl)-biphenyl-2,3’-dicarboxylic acid]
pIC50 [1]: 8.70 | Potency in a preclinical model of neuropathic pain following oral administration ([2]; oral administration): significantly improved potency over 1

Time of highest plasma level of compound 1 [6]: highest at the earliest time point | Release of parent compound / stability in simulated gastric fluid [4]: completely stable
Compound: O=C(O)CCC1CCCSC1=O (stereo not drawn) [Compound 5, 3-(2-Oxotetrahydro-2H-thiopyran-3-yl)propanoic acid]
